Test results: ChEMBL document CHEMBL4020830, “Design, Synthesis, and Evaluation of a Novel Series of Indole Sulfonamide Peroxisome Proliferator Activated Receptor (PPAR) α/γ/δ Triple Activators: Discovery of Lanifibranor, a New Antifibrotic Clinical Candidate” (J Med Chem, 2018)
pEC50: −log10 of the molar value. Activity calls are given as the source filed them. The calls are words filed in the database; no cut-off is given here.

Key:
Mus musculus [1] = assay: Antifibrotic activity in C57Bl6/J mouse model of CCl4-induced liver fibrosis assessed as decrease in collagen deposition in liver administered po qd for 3 weeks by picrosirius red staining based assay; type: functional, organism-based
How it was run: (§1)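 CCl4-induced liver fibrosis mice were dosed orally once daily at 3, 10 or 30 mg/kg for 3 weeks. Controls were CCl4-vehicle, vehicle oil and saline-injected groups. Liver collagen was scored by picrosirius red staining of histological sections. Plasma triglycerides and adiponectin were also measured. Analysis was one-way ANOVA with Dunnett's test.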

[2] = molecular target: T1, Peroxisome proliferator-activated receptor delta (Mus musculus) (UniProt P35396); assay: Transactivation of PPARdelta in mouse C2C12 cells assessed increase in [14C]oleate beta-oxidation at 3 uM preincubated for 48 hrs followed by [14C]oleate addition during last 2 hrs of incubation period relative to control; type: cell-based
T1 sequence (whole entry): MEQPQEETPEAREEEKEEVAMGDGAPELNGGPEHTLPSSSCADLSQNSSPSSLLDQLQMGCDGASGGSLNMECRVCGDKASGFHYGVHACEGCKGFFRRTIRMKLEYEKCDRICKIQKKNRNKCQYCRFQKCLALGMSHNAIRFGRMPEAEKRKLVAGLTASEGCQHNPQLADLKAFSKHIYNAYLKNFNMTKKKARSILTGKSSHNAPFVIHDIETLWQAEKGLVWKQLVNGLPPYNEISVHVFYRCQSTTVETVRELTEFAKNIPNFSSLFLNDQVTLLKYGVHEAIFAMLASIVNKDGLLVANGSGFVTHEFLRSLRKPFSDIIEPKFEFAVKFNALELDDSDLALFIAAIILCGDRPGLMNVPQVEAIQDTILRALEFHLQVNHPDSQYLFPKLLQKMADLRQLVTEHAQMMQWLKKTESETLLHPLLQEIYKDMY
How it was run: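 Fatty acid beta-oxidation was used as the functional read-out. PPARα activity was tested in human hepatoma HuH7 cells and PPARδ activity in mouse myoblast C2C12 cells, at 1, 3, 10 and 30 µM. Values are % beta-oxidation, mean of at least 2 independent experiments run in triplicate, with single-experiment values flagged.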

[3] = molecular target: T2, Peroxisome proliferator-activated receptor alpha (Mus musculus, UniProt P23204); assay: Transactivation of mouse GAL4-fused PPARalpha LBD expressed in African green monkey COS7 cells co-expressing 5Gal4 pGL3 TK Luc after overnight incubation by luciferase reporter gene assay; type: cell-based
T2 sequence (P23204 whole entry): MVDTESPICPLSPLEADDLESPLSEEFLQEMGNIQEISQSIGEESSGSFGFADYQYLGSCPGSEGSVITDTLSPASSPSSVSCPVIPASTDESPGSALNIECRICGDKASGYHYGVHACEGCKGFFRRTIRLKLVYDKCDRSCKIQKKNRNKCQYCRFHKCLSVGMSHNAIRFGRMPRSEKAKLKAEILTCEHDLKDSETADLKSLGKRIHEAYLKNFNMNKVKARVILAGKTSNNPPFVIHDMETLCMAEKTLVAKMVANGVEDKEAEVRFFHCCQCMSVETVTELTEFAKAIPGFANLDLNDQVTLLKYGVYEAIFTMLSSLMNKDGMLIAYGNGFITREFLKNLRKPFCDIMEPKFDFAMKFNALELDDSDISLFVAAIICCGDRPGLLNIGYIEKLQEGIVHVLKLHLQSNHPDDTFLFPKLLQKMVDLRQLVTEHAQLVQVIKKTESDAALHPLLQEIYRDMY
How it was run: (§2)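 Cell-based Gal-4 transactivation assay in COS-7 cells transfected with PPARα, PPARδ or PPARγ ligand-binding domain. EC50 and Emax were derived, with Emax as maximum activation in percent of control. EC50s are means of at least two independent experiments performed in triplicate.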

[4] = molecular target: T3, Peroxisome proliferator-activated receptor alpha (Mus musculus) (UniProt P23204); assay: Transactivation of mouse GAL4-fused PPARalpha LBD expressed in African green monkey COS7 cells co-expressing 5Gal4 pGL3 TK Luc after overnight incubation by luciferase reporter gene assay relative to fenofibric acid; type: cell-based; how it was run: as §2
T3 sequence (whole entry): T2 sequence (P23204 whole entry)

[5] = molecular target: T1, Peroxisome proliferator-activated receptor delta (Mus musculus); assay: Transactivation of mouse GAL4-fused PPARdelta LBD expressed in African green monkey COS7 cells co-expressing 5Gal4 pGL3 TK Luc after overnight incubation by luciferase reporter gene assay relative to GW501516; type: cell-based; how it was run: as §2
Mus musculus [6] = assay: Reduction in plasma triglyceride level in C57Bl6/J mouse model of CCl4-induced liver fibrosis at 3 to 30 mg/kg, po qd for 3 weeks; type: functional, organism-based; how it was run: as §1
[7] = molecular target: T4, Peroxisome proliferator-activated receptor gamma (Homo sapiens, UniProt P37231)
T4 sequence (P37231 whole entry): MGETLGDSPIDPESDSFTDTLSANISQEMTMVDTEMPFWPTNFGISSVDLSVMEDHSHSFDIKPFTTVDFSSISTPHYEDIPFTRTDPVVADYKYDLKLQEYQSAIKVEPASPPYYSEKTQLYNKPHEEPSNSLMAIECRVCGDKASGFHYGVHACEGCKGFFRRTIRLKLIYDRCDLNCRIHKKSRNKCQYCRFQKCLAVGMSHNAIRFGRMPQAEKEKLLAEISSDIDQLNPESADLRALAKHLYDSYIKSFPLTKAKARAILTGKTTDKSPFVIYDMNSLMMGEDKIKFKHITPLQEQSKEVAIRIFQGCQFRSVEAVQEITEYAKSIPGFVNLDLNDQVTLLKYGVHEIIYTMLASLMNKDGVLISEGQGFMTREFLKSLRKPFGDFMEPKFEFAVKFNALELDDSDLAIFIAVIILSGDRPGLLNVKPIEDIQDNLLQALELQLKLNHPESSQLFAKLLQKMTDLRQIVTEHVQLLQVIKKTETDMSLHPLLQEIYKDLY

[8] = molecular target: T4, Peroxisome proliferator-activated receptor gamma; remark: listed apart in the source
[9] = molecular target: T4, Peroxisome proliferator-activated receptor gamma; remark: listed apart in the source
[10] = molecular target: T4, Peroxisome proliferator-activated receptor gamma; remark: listed apart in the source
Mus musculus [11] = assay: Antidiabetic activity in C57BL/Ks mouse model of diabetic dyslipidemia assessed as decrease in plasma glucose level at 10 mg/kg, po qd administered via gavage for 10 days measured 4 hrs post last dose; type: functional, organism-based
How it was run: (§3)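 Homozygous male C57BL/Ks-db (db/db) mice were gavaged once daily at 10 or 30 mg/kg, for 5 or 10 days. Retro-orbital blood was drawn before treatment and 4 h after the last gavage. Glucose and triglycerides were measured in serum. Results are expressed as % variation on the final day versus the control group. Analysis was one-way ANOVA with Dunnett's test.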

Mus musculus [12] = assay: Antidiabetic activity in C57BL/Ks mouse model of diabetic dyslipidemia assessed as decrease in plasma glucose level at 30 mg/kg, po qd administered via gavage for 10 days measured 4 hrs post last dose; type: functional, organism-based; how it was run: as §3
Mus musculus [13] = assay: Hypolipidemic activity in C57BL/Ks mouse model of diabetic dyslipidemia assessed as decrease in plasma triglyceride level at 30 mg/kg, po qd administered via gavage for 10 days measured 4 hrs post last dose; type: functional, organism-based; how it was run: as §3

Structure (SMILES)	Activity (Mus musculus [1])	Activity [2]	pEC50 [3]	Emax [4]	Emax [5]	Activity (Mus musculus [6])	pEC50 [7]	pEC50 [8]	pEC50 [9]	pEC50 [10]	Activity (Mus musculus [11])	Activity (Mus musculus [12])	Activity (Mus musculus [13])
O=C(O)CCCc1cc2cc(Cl)ccc2n1S(=O)(=O)c1ccc2ncsc2c1 [LANIFIBRANOR]	Dose-dependent effect	37%	6.44	72%	131%	Active	5.39	5.83	5.39	5.47	–	–	–
O=C(O)CCc1cc2cc(Cl)ccc2n1S(=O)(=O)c1ccccc1	–	–	–	–	–	–	–	–	–	–	inactive	Active	Active
